From PubChem
An excerpt weighted towards active compounds, which were near 4.7% of everything screened.
MC4R antagonist: human MC4R antagonism in cAMP assay | AID 540295 | MC4R-expressing cells, MTII-stimulated cAMP, LANCE TR-FRET | 360,000 tested, 0.48% active | P32245 | inhibition, % at 6.5 µM;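 active = inhibition above its plate's cutoff, the mean of tested wells on that plate plus 3 SD, cut at about 29% in these data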;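 also: 0% = Melanotan II alone and 100% = Melanotan II plus saturating MCL0020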
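Assay system: human MC4R-expressing U2OS cells; reagent: Melanotan II stimulation of cells; dosing: 6.5 µM single dose; timing: compound 30 min, challenge 1 h, detection 1 h; signal: TR-FRET cAMP assay; replicates: one well per compound, no replicates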
MC4R barr agon: activates human MC4R beta-arrestin recruitment. U2OS MC4R beta-arrestin complementation, luminescence; percent of melanotan II response, DMSO zero. activation, % at 8.9 µM. 360,000 tested, 0.98% active. P32245. AID 540308;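 active = activation above a per-plate cutoff, the mean activation of sample wells on that plate plus 3 SD, cut at about 8% in these data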
AHR act: activates the human aryl hydrocarbon receptor | AHR-responsive luciferase reporter cells, luminescence | activation, % at 5 µM | 320,000 tested, 2.5% active; in the data active = activation above about 47%;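 also: 0% = vehicle wells and 100% = reference agonist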
HTR2A ag: mouse HTR2A agonism via beta-arrestin recruitment; CHO-K1 mHTR2A beta-arrestin complementation, luminescence; percent of 30 µM serotonin response; 360,000 tested, 0.66% active; P35363; activation, % at 7.6 µM;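 active = activation above a run cutoff, the mean activation of all tested compounds plus 3 SD, cut at about 14% in these data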;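 also: 0% = plate median of compound wells and 100% = 30 µM serotonin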
Target sequence (P35363 whole entry, looked up): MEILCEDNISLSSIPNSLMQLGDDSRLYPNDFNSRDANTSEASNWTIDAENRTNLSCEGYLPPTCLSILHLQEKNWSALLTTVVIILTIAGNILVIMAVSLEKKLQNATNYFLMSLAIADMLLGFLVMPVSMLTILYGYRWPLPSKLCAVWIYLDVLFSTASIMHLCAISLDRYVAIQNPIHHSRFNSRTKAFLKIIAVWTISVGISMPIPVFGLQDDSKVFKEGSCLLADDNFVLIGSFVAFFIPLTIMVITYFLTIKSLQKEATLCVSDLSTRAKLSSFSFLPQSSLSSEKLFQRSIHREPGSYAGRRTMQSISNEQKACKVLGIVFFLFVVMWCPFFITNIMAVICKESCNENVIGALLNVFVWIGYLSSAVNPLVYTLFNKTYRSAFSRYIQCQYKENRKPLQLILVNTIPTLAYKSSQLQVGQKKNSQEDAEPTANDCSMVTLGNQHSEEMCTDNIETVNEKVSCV
GAA850 FXN act: increases GAA850 frataxin promoter reporter activity; HEK293 lucGAA850 FXN promoter luciferase reporter, 24 h; percent of 10 µM SAHA response; activation, % at 6 µM; 360,000 tested, 0.56% active; AID 540364;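 active = activation above the average of all compounds screened plus 3 SD, cutoff fixed separately per campaign, cut at about 7.5% in these data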;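 also: 0% = DMSO wells and 100% = 10 µM SAHA wells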
* hit, by the source's call; nt = no result given.

SMILES	MC4R antagonist	MC4R barr agon	AHR act	HTR2A ag	GAA850 FXN act
CC(=O)n1cc(N(C(=O)CCl)c2ccc([N+](=O)[O-])cc2)c2ccccc21	32*	2	13	-3	-4
Cc1cccc(OCc2nnc(SCC(=O)Nc3ccc(C)c(Cl)c3)o2)c1	-7	27*	22	1	2
CNc1cc(CSc2ccc(Cl)cc2)nc(C)n1	-4	-2	68*	-4	6
CCCCCC(=O)N1C[C@@H](n2cc(-c3ccc(F)cc3)nn2)[C@H](O)C[C@@H]1c1ccc(OC)cc1	10	1	nt	-9	0
O=C(N/N=C/c1cccc([N+](=O)[O-])c1)c1cc(-c2ccc3c(c2)OCO3)n[nH]1	2	3	20	6	0
Nc1ccc2oc(-c3cc(Br)ccc3Cl)nc2c1	-5	6	49*	1	-12
Cc1ccc(-c2nc3ccccc3c(=O)n2NC(=O)c2cccs2)cc1	8	-2	52*	2	1
COc1ccc(OCC(=O)Nc2ccc3c(c2)OCO3)cc1	-1	3	3	0	-1
COc1ccc(C(=O)NCc2ccncc2)cc1S(=O)(=O)NCc1ccc(Cl)cc1	-6	-1	1	-9	1
Cc1ccc(Cl)c2sc(NC(=O)C3CC3)nc12	0	-1	49*	2	2
COc1ccc(OC)c(/C=C/C(=O)OCC(=O)N2CCN(S(=O)(=O)c3ccc(C)cc3C)CC2)c1	9	1	nt	1	0
O=C(Nc1ccc(Cl)c(Cl)c1)c1ccncc1	-1	-1	65*	-1	3
Cc1nc2c(C#N)c(C)[nH]n2c(=O)c1Cc1ccccc1	15	-1	0	2	0
Cc1cc(OCC(=O)Nc2cccnc2)c2c(C)cc(=O)oc2c1	4	0	64*	-1	-1
CCc1cc(C(=O)c2ccc(C)cc2)c(NC(=O)CCl)s1	22	-1	-1	-4	2
Cc1cccc(C(=O)Nc2ccnc(-c3cccnc3)n2)c1	8	-1	11	-3	2
CC(C)(C)NC(=O)NC(=O)COC(=O)c1ccc(OC(F)(F)F)cc1	1	8.4*	0	8	0
CCOC(=O)C1=C[C@@H](C2CCCCC2)N(S(=O)(=O)c2ccc([N+](=O)[O-])cc2)[C@H]1c1ccccc1	nt	nt	nt	3	nt
COc1cccc(C(=O)N2CCC[C@@H]2C(=O)N2CCC[C@H]2C(=O)NCc2ccncc2)c1	nt	nt	nt	-1	nt
Cc1ccc(-c2nc3ccccc3[nH]2)s1	13	2	55*	3	2
O=C(NCc1cccc(Cl)c1)C1Cc2c(-c3ccc(Cl)cc3)ccnc2O1 (centres undefined)	1	0	nt	6	-2
COc1cc(C(=O)O[C@H]2C/C(C)=C/CC[C@]3(C)O[C@@H]3C(O)C2C(C)C)cc(OC)c1OC (some centres undefined)	1	1	2	-2	-8
COC(=O)C1CN(C(=O)c2cccc(OC(F)F)c2)c2ccccc2O1 (centres undefined)	4	-1	49*	4	2
O=C1Nc2cc(C(F)(F)F)ccc2N2CCCCC12 (centres undefined)	22	-2	74*	-2	-2
COc1cc(/C=N/NC(=S)Nc2cccnc2)cc(OC)c1OC	-1	-1	62*	2	2
SMILES	MC4R antagonist	MC4R barr agon	AHR act	HTR2A ag	GAA850 FXN act
c1ccc(-c2nc(NC3CCCC3)c3ccccc3n2)cc1	12	3	53*	-4	4
O=C(Nc1ccc(N2CCOCC2)cc1)c1ccc(Cl)nc1	0	-1	73*	1	2
O=C(CSc1ccccc1)N1CCCC(N2CCN(c3cccc(Cl)c3)CC2)C1 (centres undefined)	14	0	2	-2	-1
CCn1c(CNC(=O)COc2ccc(C(C)C)cc2)nnc1SCC(=O)Nc1ccccc1F	-2	0	3	1	1
Cc1ccc(/C=N/NC(=O)c2ccoc2C)s1	6	-1	56*	-1	4
COc1cccc(C(=O)NC(=S)Nc2ccc3c4c(cccc24)CC3)c1	0	0	67*	8	2
CCc1ccc(NC(=O)c2cccnc2)cc1	8	-3	54*	-3	1
CN1/C(=C\C(=O)COc2ccc3c(c2)OCO3)C(C)(C)c2ccccc21	1	4	56*	-5	-4
Cc1ccc2nc(SCC(=O)NC3CCCc4ccccc43)[nH]c2c1 (centres undefined)	12	0	59*	6	0
COc1ccc(NC(=O)c2csc3c2CCCCC3)c(OC)c1	7	1	24	-1	3
COCCNC(=O)CN1C(=O)CC(C)(C)S(=O)(=O)c2ccccc21	4	-2	-1	-2	13*
N/C(=N\OC(=O)c1ccccc1Cl)c1ccc(Cl)cc1	3	1	57*	-4	7
COc1cccc(Nc2nc(-c3sc(NC(=O)CC(C)C)nc3C)cs2)c1	15	-1	51*	7	-1
O=c1cc(-c2ccncc2)oc2c1ccc1ccccc12	-19	-1	12	2	1
COc1ccc(N(CCCN2C(=O)c3cccc4cccc(c34)C2=O)C(=O)c2ccncc2)cc1	-25	8	76*	5	5
COc1ccccc1Cn1c(=S)[nH]c2ccc(Br)cc2c1=O	6	1	5	5	1
COc1ccc(CNC(=O)c2ccc(-c3c(C)noc3C)c3ccoc23)cc1OC	15	0	nt	-3	0
C[C@H](CO)N1C[C@H](C)[C@@H](CN(C)Cc2ccncc2)Oc2c(cccc2N(C)C)C1=O	7	-1	0	-3	-2
N=C1SC(c2ccccc2)C(=O)N1c1ncc(Cc2ccccc2Cl)s1 (centres undefined)	3	-5	2	-1	1
C=CCOc1nc(-c2ccncc2)nc2ccccc12	2	1	52*	3	2
O=C(Nc1cccc([N+](=O)[O-])c1)c1[nH]ncc1Cl	-2	0	75*	1	5
Cc1cc2nc(-c3cccnc3SCC(=O)NC3CC3)[nH]c2cc1C	nt	nt	55*	nt	nt
Cc1ccn2cc(-c3ccc(Br)cc3)nc2c1	0	0	74*	-6	2
CCCOC(=O)c1c(-c2ccc(C)cc2C)csc1NC(=O)C1C2CCC(O2)C1C(=O)O (centres undefined)	4	-3	1	0	0
O=C1CC(c2ccccc2)CC(O)=C1C=Nc1cccc(Cl)c1 (centres undefined)	-13	-1	48*	4	0
CC(C)N(C)c1ncnc2c1ncn2[C@H]1CN(Cc2ccc3c(c2)OCO3)C[C@@H](CO)O1	-1	-3	nt	-5	1
COc1ccccc1NC(=O)CSc1c2c(nc3ccccc13)CCC2	4	-3	47*	-1	0
CN(Cc1ccccc1)C(=O)[C@@H]1CCCN1C(=O)[C@@H]1CCCN1C(=O)OC(C)(C)C	nt	nt	nt	1	nt
Cc1ccc(C)c(NS(=O)(=O)c2ccc3oc(=O)ccc3c2)c1	7	-1	2	-2	0
Cc1cc2nc(-c3cccnc3SCC(=O)NCc3ccco3)[nH]c2cc1C	3	0	64*	0	6
